Measured values from ChEMBL document CHEMBL2029337, “Synthesis and antimicrobial activities of structurally novel S,S'-bis(heterosubstituted) disulfides” (Bioorg Med Chem Lett, 2012).
Values after ≈ are worked out from the molar mass of the structure shown. Active and inactive are the calls of the source. No cut-off for these calls is given here.

Legend:
[1] = test system: Staphylococcus aureus; experiment: Antibacterial activity against methicillin-resistant Staphylococcus aureus ATCC 43300 assessed as growth inhibition at 50 ug after 24 hrs by agar-diffusion assay in presence of GSH; assay type: functional, organism-based
Procedure, shortened: (§1)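 Kirby-Bauer well diffusion on an MRSA lawn (0.5 McFarland suspension swabbed onto tryptic soy agar). Four test agents sat in wells equidistant from a centre well holding 1 mg of additive in DMSO; a DMSO-only centre well served as vehicle control. After overnight incubation at 37 °C, the inhibition zones were examined for size or shape change.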

[2] = test system: Staphylococcus aureus; experiment: Antibacterial activity against methicillin-resistant Staphylococcus aureus ATCC 43300 assessed as reduction in bacterial counts at 4 ug/mL after overnight incubation by […] (reference value: 4.02 x 10^8 cfu/mL); assay type: functional
[3] = test system: Staphylococcus aureus; experiment: Membrane disrupting activity in methicillin-resistant Staphylococcus aureus ATCC 43300 by scanning electron microscopy; assay type: functional, organism-based
Procedure, shortened: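 Scanning electron microscopy of MRSA cells before and after disulfide treatment during Kirby-Bauer agar diffusion experiments, assessing external cell morphology and cell-wall integrity.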

[4] = Antibacterial activity against Francisella tularensis subspecies holarctica LVS after 48 hrs by broth dilution method; assay type: functional, Francisella tularensis subsp. holarctica LVS
[5] = Cytotoxicity against bovine primary aortic endothelial cells at 20 ug/mL after 48 hrs by MTT assay; assay type: cell-based, Bos taurus; conditions: cattle, endothelial cell
Procedure, shortened: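 Primary bovine aortic endothelial cells were kept in EBM-2 with 10% FBS and penicillin/streptomycin at 37 °C under 5% CO₂. Cells were trypsinized, counted and plated in 96-well dishes, then treated for 48 h. MTT was added and formazan dissolved in DMSO; absorbance was read at 540 nm with 660 nm background. Viability is expressed as percent of untreated control.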

[6] = test system: Staphylococcus aureus; experiment: Antibacterial activity against methicillin-susceptible Staphylococcus aureus ATCC 25923 assessed as reduction in bacterial counts at 4 ug/mL after overnight incubation […] (reference value: 7.60 x 10^8 cfu/mL); assay type: functional
Procedure, shortened: (§2)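 Viability count assay against S. aureus ATCC 25923. All tubes started at 10⁵ cfu/mL, and viable bacteria were counted before and after incubation with disulfide at the line's concentration. Tubes without disulfide served as the growth reference. Performed in triplicate.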

[7] = test system: Bartonella sp.; experiment: Antibacterial activity against Bartonella ssp. […] by agar dilution method; assay type: functional
[8] = test system: Staphylococcus aureus; experiment: Antibacterial activity against methicillin-resistant Staphylococcus aureus ATCC 43300 assessed as reduction in bacterial counts at 2 ug/mL after overnight incubation by […] (reference value: 4.02 x 10^8 cfu/mL); assay type: functional
[9] = test system: Staphylococcus aureus; experiment: Antibacterial activity against methicillin-resistant Staphylococcus aureus ATCC 43300 assessed as growth inhibition at 50 ug after 24 hrs by agar-diffusion assay in presence of iPrSSiPr; assay type: functional, organism-based; procedure, shortened: as §1
[10] = test system: Staphylococcus aureus; experiment: Antibacterial activity against methicillin-resistant Staphylococcus aureus ATCC 43300 assessed as growth inhibition at 50 ug after 24 hrs by agar-diffusion assay in presence of PPh3; assay type: functional, organism-based; procedure, shortened: as §1
[11] = test system: Staphylococcus aureus; experiment: Antibacterial activity against methicillin-resistant Staphylococcus aureus ATCC 43300 assessed as growth inhibition at 50 ug after 24 hrs by agar-diffusion assay in presence of lysine; assay type: functional, organism-based; procedure, shortened: as §1
[12] = test system: Staphylococcus aureus; experiment: Antibacterial activity against methicillin-resistant Staphylococcus aureus ATCC 43300 […] by agar dilution method; assay type: functional
[13] = test system: Staphylococcus aureus; experiment: Antibacterial activity against methicillin-resistant Staphylococcus aureus ATCC 43300 assessed as growth inhibition at 1 mg after 24 hrs by agar-diffusion assay; assay type: functional, organism-based; procedure, shortened: as §1
[14] = test system: Staphylococcus aureus; experiment: Antibacterial activity against methicillin-resistant Staphylococcus aureus ATCC 43300 assessed as growth inhibition at 50 ug after 24 hrs by agar-diffusion assay in presence of CoA; assay type: functional, organism-based; procedure, shortened: as §1
[15] = test system: Staphylococcus aureus; experiment: Antibacterial activity against methicillin-resistant Staphylococcus aureus ATCC 43300 assessed as growth inhibition at 50 ug after 24 hrs by agar-diffusion assay in presence of valine; assay type: functional, organism-based; procedure, shortened: as §1
[16] = test system: Staphylococcus aureus; experiment: Antibacterial activity against methicillin-susceptible Staphylococcus aureus ATCC 25923 assessed as reduction in bacterial counts at 2 ug/mL after overnight incubation […] (reference value: 7.60 x 10^8 cfu/mL); assay type: functional; procedure, shortened: as §2
[17] = test system: Candida albicans; experiment: Antifungal activity against Candida albicans assessed as reduction in viability by trypan blue staining; assay type: functional
Procedure, shortened: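 C. albicans was exposed in YNB to a 1, 0.5, 0.25 and 0.125 series, following the NCCLS fungal protocol. Non-viable cells were stained with trypan blue and counted in a cell-counting chamber under a microscope at 40X. Controls were untreated cells in YNB and cells heat-killed in PBS (boiled 5 min).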

[18] = test system: Staphylococcus aureus; experiment: Antibacterial activity against methicillin-resistant Staphylococcus aureus ATCC 43300 assessed as growth inhibition at 50 ug after 24 hrs by agar-diffusion assay in presence of cystine; assay type: functional, organism-based
[19] = test system: Staphylococcus aureus; experiment: Antibacterial activity against methicillin-resistant Staphylococcus aureus ATCC 43300 assessed as growth inhibition at 50 ug after 24 hrs by agar-diffusion assay in presence of glycine; assay type: functional, organism-based; procedure, shortened: as §1
[20] = test system: Staphylococcus aureus; experiment: Antibacterial activity against methicillin-susceptible Staphylococcus aureus ATCC 25923 […] by agar dilution method; assay type: functional
[21] = test system: Escherichia coli; experiment: Antibacterial activity against Escherichia coli K-12 […] by agar dilution method; assay type: functional, organism-based

CC(C)OSSOC(C)C
growth inhibition (GI) [1]: inactive | Activity [2]: 2.88 ×10³ CFU/ml | Activity [3]: inactive | MIC [4]: 4 µg/mL (≈ 21.9 µM) | Activity [5]: Non-toxic | Activity [6]: 2.04 ×10³ CFU/ml | Activity [7]: inactive | Activity [8]: >1.2 ×10⁶ CFU/ml | growth inhibition (GI) [9]: Active | growth inhibition (GI) [10]: Active | growth inhibition (GI) [11]: Active | MIC [12]: 0.5 µg/mL (≈ 2.74 µM) | growth inhibition (GI) [13]: Active | growth inhibition (GI) [14]: inactive | growth inhibition (GI) [15]: Active | Activity [16]: 3.86 ×10⁴ CFU/ml | MIC [17]: 0.5 µg/mL (≈ 2.74 µM) | growth inhibition (GI) [18]: inactive | growth inhibition (GI) [19]: Active | MIC [20]: 1 µg/mL (≈ 5.49 µM) | Activity [21]: inactive
